Measured values from article PMC6404779 (Nature medicine, 2018).

Experiments:
[1] = test system: RAF-null MEFs expressing ARAF; experiment: ERK signaling in RAF-null MEFs expressing one RAF isoform; format: cell-based, Mouse; conditions: 1hr
In short: (§1)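 RAF-less MEFs came from Araflox/lox;Braflox/lox;Craflox/lox;RERT ert/ert MEFs. Doxycycline-inducible wild-type ARAF, BRAF or CRAF was transduced retrovirally without 4-OHT and selected with puromycin/hygromycin. Cells were then infected with Adeno-Cre (MOI 100) and cultured in 1 uM 4-OHT plus 50 ng/ml doxycycline. GFP-positive cells were sorted after 2 weeks. Loss of endogenous RAF and induced expression were confirmed by genomic PCR and Western blot.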

[2] = test system: RAF-null MEFs expressing BRAF; experiment: as above; format: cell-based, Mouse; conditions: 1hr
In short: as §1

[3] = test system: RAF-null MEFs expressing CRAF; experiment: as above; format: cell-based, Mouse; conditions: 1hr
In short: as §1

[4] = test system: A375 cells with overexpression of BRAF V600E; experiment: A375 xenograft with doxycycline-induced BRAF V600E overexpression; format: in vivo, nude mice; conditions: vemurafenib 75mg/kg BID, PLX8394 50mg/kg BID
In short: (§2)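 A375 cells carrying a retroviral tet-regulated BRAF V600E or NRAS Q61K construct (kept in 50 ug/ml hygromycin and 0.2 ug/ml puromycin). 5 million cells were injected s.c. into nude mice fed doxycycline food. At 100 mm3, mice stayed on doxycycline food and received vehicle, reference RAF inhibitor 75 mg/kg BID or test compound 50 mg/kg BID. Tumour size was tracked (n=5; mean±s.d.; two-tailed unpaired t-test).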

[5] = test system: A375 cells with NRAS Q61K expression; experiment: A375 xenograft with doxycycline-induced NRAS Q61K; format: in vivo, nude mice; conditions: vemurafenib 75mg/kg BID, PLX8394 50mg/kg BID
In short: as §2

[6] = test system: BRAF K601E CRC PDX tumors; experiment: Colorectal cancer PDX model; format: in vivo, NSG mice; conditions: vemurafenib 75mg/kg BID, PLX8394 50mg/kg BID
BRAF G466V PDX tumors = experiment: Colorectal cancer PDX model; format: in vivo, NSG mice; conditions: Cetuximab 50 mg/kg IP twice weekly, vemurafenib 75 mg/kg BID, PLX8394 50 mg/kg BID
BRAF V600E monomer = conditions: cited from earlier work
first site of RAF dimers = conditions: cited from earlier work
[7] = test system: second site of RAF dimers; conditions: read-out: IC50 of binding to the second site of RAF dimers; cited from earlier work

Row | Structure (SMILES) | effect on ERK signaling, cells expressing only ARAF [1] | effect on ERK signaling, cells expressing only BRAF [2] | effect on ERK signaling, cells expressing only CRAF [3] | response of ERK signaling and tumor growth, BRAF V600E amplified [4] | response of ERK signaling and tumor growth, mutant NRAS [5] | tumor growth response, single RAF inhibitor [6] | response of ERK signaling and tumor growth (BRAF G466V PDX tumors) | off-rate from BRAF V600E monomers (BRAF V600E monomer) [h] | IC50 (BRAF V600E monomer; read-out: IC50 of binding to the BRAF V600E monomer) [nM] | time the drug remains bound to the other site after washout (first site of RAF dimers; cells pretreated 1 hour, washed out) | IC50 (first site of RAF dimers; read-out: IC50 of binding to first site of RAF dimers) [nM] | IC50 [7] [nM]
1 | CCCS(=O)(=O)Nc1ccc(F)c(C(=O)c2c[nH]c3ncc(-c4ccc(Cl)cc4)cc23)c1F [vemurafenib, reference compound] | activated ERK signaling | activated ERK signaling | activated ERK signaling | resistance | resistance | insensitive | insensitive | – | – | – | – | –
2 | COC(=O)N[C@@H](C)CNc1nccc(-c2cn(C(C)C)nc2-c2cc(Cl)cc(NS(C)(=O)=O)c2F)n1 [encorafenib] | – | – | – | – | – | – | – | > 24 | 14 | up to 24 hours | 14 | 287
